Data published in ChEMBL document CHEMBL1121883, “1-(Naphthylalkyl)-1H-imidazole derivatives, a new class of anticonvulsant agents” (J Med Chem, 1981).
Where “and” joins values, the source holds several entries; their conditions need not be identical. Equal entries are not always repeated.

Tests used:
Mus musculus [1] = assay: Dose of compound causing a neurological deficit in 50% of mice after ip administration; 32-90; assay type: functional
Procedure, shortened: (§1)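 Traction test in male Hilltop ICR-derived mice (19-30 g, groups of 8-10) just before electroshock, 15 min after ip or 30 min after oral dosing. Mice placed on a 16-gauge, 65-cm copper wire 40 cm above the table; deficit scored as failure to stay on for 10 s. ND50 with 95% limits by Litchfield-Wilcoxon.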

Mus musculus [2] = assay: Protective index is defined as ND50 (i.p.) divided by MES ED50(i.p.); assay type: functional
Procedure, shortened: (§2)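 Ratio of ND50 from the wire traction test to MES ED50, both measured by the same route (ip or oral) in the same animals. Quantal dose-response data for each were evaluated by Litchfield-Wilcoxon.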

Mus musculus [3] = assay: Compound was evaluated for anticonvulsant activity by maximal electroshock assay(MES) in mice after ip administration; 14-33; assay type: functional
Procedure, shortened: (§3)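 Male Hilltop ICR-derived mice (19-30 g), groups of 8-10, dosed ip with compound or aqueous vehicle. After 15 min pretreatment, a transcorneal 60-Hz, 50 mA shock was given for 0.2 s. Just before the shock, each mouse was tested on a horizontal wire (10 s). Quantal data were analysed by Litchfield-Wilcoxon to give ED50 with 95% confidence limits.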

Mus musculus [4] = assay: Compound was evaluated for anticonvulsant activity by maximal electroshock assay(MES) in mice after ip administration; 18-48; assay type: functional; procedure, shortened: as §3
Mus musculus [5] = assay: Dose of compound causing a neurological deficit in 50% of mice after ip administration; 57-91; assay type: functional; procedure, shortened: as §1
Mus musculus [6] = assay: Compound was evaluated for anticonvulsant activity by maximal electroshock assay(MES) in mice after ip administration; 22-80; assay type: functional; procedure, shortened: as §3
Mus musculus [7] = assay: Dose causing a neurological deficit in 50% of mice after ip administration.; assay type: functional; procedure, shortened: as §1
[8] = Lethal dose was measured in mice after ip administration.; assay type: toxicity, organism-based; settings: mouse, in vivo
Procedure, shortened: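 Male Simonsen ICR-derived mice (16-24 g), groups of three, given compound ip in increasing doses within a behavioral screen. Deaths counted on day 5, and LD50 estimated from 5-day survival. Quantal data analysed by the Litchfield-Wilcoxon method.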

Mus musculus [9] = assay: Dose of compound causing a neurological deficit in 50% of mice after ip administration; assay type: functional; procedure, shortened: as §1
Mus musculus [10] = assay: Compound was evaluated for anticonvulsant activity by maximal electroshock assay(MES) in mice after ip administration; assay type: functional; procedure, shortened: as §3
Mus musculus [11] = assay: Protective index defined as ND50 (p.o.) divided by MES ED50(op); assay type: functional; procedure, shortened: as §2
Mus musculus [12] = assay: Compound was evaluated for anticonvulsant activity by maximal electroshock assay(MES) in mice after po administration; 15-26; assay type: functional
Procedure, shortened: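 Male Hilltop ICR-derived mice (19-30 g), groups of 8-10, given compound or aqueous vehicle orally. The transcorneal 60-Hz shock (50 mA, 0.2 s) followed a 30 min pretreatment and a wire-hang neurological check (10 s). ED50 and 95% confidence limits were obtained from quantal data by the Litchfield-Wilcoxon method.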

Rattus norvegicus [13] = assay: Dose of compound causing a neurological deficit in 50% of rat after ip administration.; assay type: functional
Procedure, shortened: (§4)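 Rats (Simonsen Sprague-Dawley-derived, 80-110 g, groups of 8-10) placed on a suspended 16-gauge, 65-cm copper wire just before electroshock. Deficit scored as inability to remain for 8 s. Pretreatment was 15 min ip or 30 min oral. Quantal data analysed by Litchfield-Wilcoxon to give ND50 with 95% limits.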

Rattus norvegicus [14] = assay: Compound was evaluated for anticonvulsant activity by maximal electroshock assay(MES) in rat after ip administration; 3.8-8.4; assay type: functional
Rattus norvegicus [15] = assay: Compound was evaluated for anticonvulsant activity by maximal electroshock assay(MES) in rat after po administration; 15-36; assay type: functional
Procedure, shortened: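 Male Simonsen Sprague-Dawley-derived rats, 80-110 g, groups of 8-10, dosed with compound or aqueous vehicle; pretreatment 15 min after ip or 30 min after oral dosing. Transcorneal electroshock, 150 mA, 60 Hz, 0.2 s, given after the wire test. ED50 with 95% confidence limits from quantal data by Litchfield-Wilcoxon.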

Mus musculus [16] = assay: Dose of compound causing a neurological deficit in 50% of mice after ip administration; 41-246; assay type: functional; procedure, shortened: as §1
Mus musculus [17] = assay: Dose of compound causing a neurological deficit in 50% of mice after po administration.; assay type: functional; procedure, shortened: as §1
Rattus norvegicus [18] = assay: Dose of compound causing a neurological deficit in 50% of rat after po administration.; assay type: functional; procedure, shortened: as §4
Mus musculus [19] = assay: Compound was evaluated for anticonvulsant activity by maximal electroshock assay(MES) in mice after ip administration; 8-13; assay type: functional; procedure, shortened: as §3

COc1c(C(=O)Cn2ccnc2)ccc2ccccc12.Cl
ND50 (Mus musculus [1]): 51 mg/kg | PI (Mus musculus [2]): 2.2 | ED50 (Mus musculus [3]): 23 mg/kg

Cc1ccccc1OC(Cn1ccnc1)c1ccc2ccccc2c1.Cl (stereo not given)
ED50 (Mus musculus [4]): 33 mg/kg | ND50 (Mus musculus [5]): 70 mg/kg | PI (Mus musculus [2]): 2.1

Cl.O=C(Cn1ccnc1)c1ccc2cc(Br)ccc2c1
ED50 (Mus musculus [6]): 41 mg/kg

CCSC(Cn1ccnc1)(SCC)c1ccc2ccccc2c1.Cl
ND50 (Mus musculus [7]): 78 mg/kg | LD50 [8]: > 100 mg/kg | PI (Mus musculus [2]): 2.2

CSC(Cn1ccnc1)(SC)c1ccc2ccccc2c1.Cl
ND50 (Mus musculus [7]): 29 mg/kg | LD50 [8]: > 100 mg/kg | PI (Mus musculus [2]): 0.9

C[S+]([O-])C(Cn1ccnc1)c1ccc2ccccc2c1.Cl (stereo not given)
ND50 (Mus musculus [9]): >40 mg/kg | ED50 (Mus musculus [10]): > 40 mg/kg

Cl.O=C(CCn1ccnc1)c1ccc2ccccc2c1
PI (Mus musculus [11]): >5 and >4 | ED50 (Mus musculus [12]): 20 mg/kg | ND50 (Rattus norvegicus [13]): >60 mg/kg | ED50 (Rattus norvegicus [14]): 5.9 mg/kg | ED50 (Rattus norvegicus [15]): 25 mg/kg | ND50 (Mus musculus [16]): 60 mg/kg | ND50 (Mus musculus [17]): >100 mg/kg | PI (Mus musculus [2]): 6 and >10 | ND50 (Rattus norvegicus [18]): >100 mg/kg | ED50 (Mus musculus [19]): 10 mg/kg
